Experimental data: ChEMBL document CHEMBL1154810, “Synthesis, characterization and biocidal activity of new organotin complexes of 2-(3-oxocyclohex-1-enyl)benzoic acid” (Eur J Med Chem, 2010)
Values after ≈ are worked out from the molar mass of the structure shown.

What follows are molecules tested on HEK293 (assay: Cytotoxicity against HEK293 cells after 24 hrs by MTT assay). Settings: not given.
Format: cell-based, Homo sapiens
With CHLOROTRIMETHYLSTANNANE the IC50 was 8 nM. DICHLORODIMETHYLSTANNANE showed an IC50 of 10 nM. DIBUTYLDICHLOROSTANNANE was tested, and the IC50 was 30 nM. Molecule DICHLORODIPHENYLSTANNANE has an IC50 of 50 nM. CHLOROTRIPHENYLSTANNANE was tested, and the IC50 was 10 nM. Molecule TRIBUTYLCHLOROSTANNANE has an IC50 of 40 nM.

Each molecule was assayed on Candida albicans (assay: Antimicrobial activity against Candida albicans ATCC 18804 after 48 hrs). Settings: ATCC 18804, 48 h.
Format: functional
Method in brief: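 Broth microdilution MIC per NCCLS M27-A in RPMI 1640. Yeasts were pre-grown on Sabouraud medium, 24 h for C. albicans and 48 h for C. neoformans. Compound solution was added to wells, then incubated 37 °C for 48 h. Ketoconazol was the positive control and DMSO 1 and 2% in RPMI the negative controls. Triplicate runs. MIC was the lowest concentration giving an optically clear well, judged visually against the drug-free growth control.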
CC(=O)N1CCN(c2ccc(OCC3COC(Cn4ccnc4)(c4ccc(Cl)cc4Cl)O3)cc2)CC1 (configuration not stated) [KETOCONAZOLE] showed an MIC of 0.24 µM (≈ 0.128 µg/mL).
